Data published in ChEMBL document CHEMBL2046313, “Discovery and evaluation of a non-Zn chelating, selective matrix metalloproteinase 13 (MMP-13) inhibitor for potential intra-articular treatment of osteoarthritis” (J Med Chem, 2012).

Columns and labels:
[1] = Metabolic stability in human microsomes assessed as unmetabolized compound after 60 mins; assay type: ADME, Microsome; settings: read-out: Stability
Rattus norvegicus [2] = assay: Toxicity in Sprague-Dawley rat assessed as joint irritation at 0.5 mg/kg, ia measured after 48 hrs; assay type: organism-based; parameters: dose 0.5 mg/kg; settings: in vivo, other
[3] = Drug uptake in Sprague-Dawley rat synovial lavage at 0.5 mg/joint measured after 21 days; assay type: ADME; settings: read-out: Drug uptake
Rattus norvegicus [4] = species on record: Rattus norvegicus; assay: Chondroprotective activity in Sprague-Dawley rat cartilage assessed as inhibition of MMP13-mediated C1,C2 release at 0.5 mg/joint, ia measured after 24 hrs by ELISA; assay type: functional
Outline: (§1)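 Male Sprague-Dawley rats (175−200 g, three per group) received one IA injection of 50 μL PBS holding 10 mg/mL suspension (sonicated, vortexed) into right knee. They were killed at 1, 7, 14 or 21 days, and tibial cartilage was collected. Cartilage was then challenged with 10 μg/mL APMA-activated human MMP-13 for 24 h at 37 °C in Tris pH 7.5. The reaction was stopped with 10 mM EDTA, and released C1,2C was measured by ELISA. Vehicle cartilage incubated with or without MMP-13 defined 100% and 0%.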

Interstitial collagenase = target: T1, Interstitial collagenase (Homo sapiens, UniProt P03956); assay: Inhibition of human recombinant MMP1 using MCA-Pro-Leu-Gly-Leu-Dpa-Ala-Arg-NH2.AcOH as substrate preincubated for 10 mins measured by fluorescence analysis
T1 sequence (P03956 whole entry): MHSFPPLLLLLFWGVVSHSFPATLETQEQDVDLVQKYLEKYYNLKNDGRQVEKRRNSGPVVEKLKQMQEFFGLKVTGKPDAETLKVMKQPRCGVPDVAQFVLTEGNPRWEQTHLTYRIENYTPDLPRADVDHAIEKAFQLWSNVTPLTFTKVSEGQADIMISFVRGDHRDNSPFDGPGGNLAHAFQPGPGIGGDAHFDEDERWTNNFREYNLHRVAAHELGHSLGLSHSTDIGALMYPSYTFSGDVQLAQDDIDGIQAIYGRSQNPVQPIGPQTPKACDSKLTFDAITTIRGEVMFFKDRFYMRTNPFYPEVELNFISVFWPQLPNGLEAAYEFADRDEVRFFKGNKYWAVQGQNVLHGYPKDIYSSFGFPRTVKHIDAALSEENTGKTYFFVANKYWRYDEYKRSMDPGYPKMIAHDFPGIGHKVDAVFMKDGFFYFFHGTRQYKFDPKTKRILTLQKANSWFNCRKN
Outline: (§2)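 Catalytic domains of recombinant human MMPs were assayed with fluorogenic OmniMMP substrate in 50 mM Tris-HCl pH 7.5, 150 mM NaCl, 5 mM CaCl₂, 0.05% Brij-35. Enzyme was 1–10 nM and substrate 4–10 μM, optimized per assay. Enzyme was preincubated 10 min with varying inhibitor concentrations, and IC50 was calculated from runs done at least in duplicate.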

Plasma [5] = assay: Drug uptake in Sprague-Dawley rat plasma at 1 mg/kg, iv measured after 8 weeks; assay type: ADME, organism-based; parameters: dose 1 mg/kg, route intravenous; settings: in vivo, 1344 h, BLD = below limit of detection
Rattus norvegicus [6] = species on record: Rattus norvegicus; assay: Chondroprotective activity in Sprague-Dawley rat cartilage assessed as inhibition of MMP13-mediated C1,C2 release at 0.5 mg/joint, ia measured on day 7 by ELISA; assay type: functional; outline: as §1
Stromelysin-1 = Stromelysin-1 (Homo sapiens, UniProt P08254); assay: Inhibition of human recombinant MMP3 using MCAArg-Pro-Lys-Pro-Val-Glu-Nva-Trp-Arg-Lys(DNP)-NH2 as substrate preincubated for 10 mins measured by fluorescence analysis
Stromelysin-1, sequence (P08254 whole entry, the tested form may be a part): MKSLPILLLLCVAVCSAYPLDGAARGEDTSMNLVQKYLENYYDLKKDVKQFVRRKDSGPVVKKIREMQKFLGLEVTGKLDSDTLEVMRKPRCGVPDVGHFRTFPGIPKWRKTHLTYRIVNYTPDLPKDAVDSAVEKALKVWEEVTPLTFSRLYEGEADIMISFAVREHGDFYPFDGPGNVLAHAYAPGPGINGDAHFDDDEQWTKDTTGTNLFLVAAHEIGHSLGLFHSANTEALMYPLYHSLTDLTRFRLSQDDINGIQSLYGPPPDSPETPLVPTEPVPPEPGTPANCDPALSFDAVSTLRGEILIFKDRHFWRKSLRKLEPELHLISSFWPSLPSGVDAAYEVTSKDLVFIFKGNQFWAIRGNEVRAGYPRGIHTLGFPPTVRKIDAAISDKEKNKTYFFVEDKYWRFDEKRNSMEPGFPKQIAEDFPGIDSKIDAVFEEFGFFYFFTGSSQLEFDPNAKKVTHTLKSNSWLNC
Outline: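 Catalytic domain of recombinant human MMP-3 was assayed with NFF-3 fluorogenic substrate in 50 mM MES pH 6.0, 10 mM CaCl₂, 0.05% Brij-35. Enzyme was 1–10 nM and substrate 4–10 μM. Enzyme was preincubated 10 min with varying inhibitor concentrations, and IC50 came from at least duplicate runs.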

Rattus norvegicus [7] = species on record: Rattus norvegicus; assay: Toxicity in Sprague-Dawley rat assessed as ability to use limbs at 0.5 mg/joint measured on day 56; assay type: organism-based; settings: in vivo, other
[8] = Metabolic stability in rat microsomes assessed as unmetabolized compound after 60 mins; assay type: ADME, Microsome; settings: read-out: Stability
Plasma [9] = assay: Drug uptake in Sprague-Dawley rat plasma at 100 mg/kg, po measured after 8 weeks; assay type: ADME, organism-based; parameters: dose 100 mg/kg, route oral; settings: in vivo, 1344 h, BLD = below limit of detection
[10] = Drug uptake in Sprague-Dawley rat cartilage at 0.5 mg/joint measured on day 56; assay type: ADME, tissue-based, Cartilage tissue; settings: read-out: Drug uptake
Rattus norvegicus [11] = species on record: Rattus norvegicus; assay: Chondroprotective activity in Sprague-Dawley rat cartilage assessed as inhibition of MMP13-mediated C1,C2 release at 0.5 mg/joint, ia measured on day 21 by ELISA; assay type: functional; outline: as §1
[12] = target: Matrix metalloproteinase-14 (Homo sapiens, UniProt P50281); assay: Inhibition of human recombinant MMP14 using MCA-Pro-Leu-Gly-Leu-Dpa-Ala-Arg-NH2.AcOH as substrate preincubated for 10 mins measured by fluorescence analysis; outline: as §2
Neutrophil collagenase = Neutrophil collagenase (Homo sapiens, UniProt P22894); assay: Inhibition of human recombinant MMP8 using MCA-Pro-Leu-Gly-Leu-Dpa-Ala-Arg-NH2.AcOH as substrate preincubated for 10 mins measured by fluorescence analysis; outline: as §2
Neutrophil collagenase, sequence (P22894 whole entry): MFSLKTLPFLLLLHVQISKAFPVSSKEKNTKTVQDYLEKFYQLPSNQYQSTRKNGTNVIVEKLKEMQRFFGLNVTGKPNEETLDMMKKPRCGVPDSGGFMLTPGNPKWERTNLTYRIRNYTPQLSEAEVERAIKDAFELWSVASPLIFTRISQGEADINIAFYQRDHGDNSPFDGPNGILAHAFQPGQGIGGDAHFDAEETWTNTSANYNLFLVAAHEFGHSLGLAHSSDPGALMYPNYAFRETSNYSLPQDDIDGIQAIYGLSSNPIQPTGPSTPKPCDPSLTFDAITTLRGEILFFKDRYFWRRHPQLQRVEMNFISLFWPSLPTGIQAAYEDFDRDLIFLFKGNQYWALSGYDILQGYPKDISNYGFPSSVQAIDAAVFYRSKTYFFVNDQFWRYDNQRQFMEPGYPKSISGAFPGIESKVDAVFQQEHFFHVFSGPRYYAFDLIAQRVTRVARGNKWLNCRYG

Cartilage tissue = assay: Inhibition of collagen degradation in bovine articular cartilage assessed as inhibition of interlukein-1alpha/oncostatin M-induced C1,C2 release measured after 11 days by ELISA; assay type: functional, tissue-based; settings: Bos taurus
Outline: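 Freshly isolated bovine articular cartilage pieces (~3 mm²) were stimulated with 5 ng/mL IL-1α plus 50 ng/mL OSM, with or without compound, for 11 days. Medium was refreshed twice weekly. Collagen degradation products in the conditioned medium were quantified by C1,2C ELISA.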

Cc1c(C(=O)O)ccc2c1CC[C@@H]2NC(=O)c1cc(C(=O)NCc2ccc3c(c2)NC(=O)CO3)nc2ccnn12
remaining at 1 h [1]: 96%
Activity (Rattus norvegicus [2]): Non-toxic
concentration at 504 h [3]: 300 nM
inhibition (INH) (Rattus norvegicus [4]): 100%
IC50 (Interstitial collagenase): > 20 µM
Cp (Plasma [5]): BLD
inhibition (INH) (Rattus norvegicus [6]): 100%
IC50 (Stromelysin-1): 8.2 µM
Activity (Rattus norvegicus [7]): Non-toxic
remaining at 1 h [8]: 95%
Cp (Plasma [9]): BLD
concentration at 56 days [10]: ≥ 2000 nM
inhibition (INH) (Rattus norvegicus [11]): 100%
IC50 [12]: > 20 µM
IC50 (Neutrophil collagenase): 3.2 µM
inhibition (Cartilage tissue): Dose-dependent effect
IC50 (Cartilage tissue; 264 h): 20 nM
